The values below come from ChEMBL document CHEMBL2375304, “Synthesis and anticancer activity of novel 2-pyridyl hexahyrocyclooctathieno[2,3-d]pyrimidine derivatives” (2013).

What all share (assay type): functional
In test [1] the test system is A498. Briefly: Growth inhibition of human A498 cells at 10^-5 M after 48 hrs by Sulforhodamine B assay relative to control. The conditions noted are these: A498, 48 h, read-out: GI. In short, it runs like this: (§1)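 Single-dose screen at 10⁻⁵ M. Cells are preincubated 24 h at 37 °C in 5% CO2, then exposed to the compound, diluted from a DMSO stock into medium with gentamicin, for 48 h. Adherent cells are fixed with cold TCA (final 10%) and suspension cells with TCA (final 16%). Cells are stained with 0.4% SRB in 1% acetic acid and bound dye is read at 515 nm. Percent growth inhibition is taken against control wells and time-zero plates.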

For test [2], the system named is U-251. Briefly: Growth inhibition of human U251 cells at 10^-5 M after 48 hrs by Sulforhodamine B assay relative to control. The note with it: U-251, 48 h, read-out: GI. The method in brief: (§2)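 Single-dose stage: compound tested at 10⁻⁵ M in the 49-cell-line panel. Cells grew 24 h at 37 °C, 5% CO₂ before drug addition. Drug stock was in DMSO at 400-fold, diluted in medium with gentamicin. After 48 h exposure, adherent cells were fixed with cold TCA (10% final) and stained with 0.4% SRB in 1% acetic acid. Dye was solubilized in 10 mM Tris, read at 515 nm. Growth percentage was taken relative to untreated control and time-zero plates.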
(In general: The SRB assay estimates cell density from bound dye.)

Test [3] concerns NCI-H23. Nature of the test: Growth inhibition of human NCI-H23 cells at 10^-5 M after 48 hrs by Sulforhodamine B assay relative to control. The conditions noted are these: NCI-H23, 48 h, read-out: GI. In short, it runs like this: (§3)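 Single-dose primary screen at 10⁻⁵ M across 49 lines. Cells were plated 24 h beforehand, with a TCA-fixed time-zero plate, then exposed 48 h at 37 °C, 5% CO2. Cells were fixed with cold TCA, stained with SRB and read at 515 nm. Percent growth was calculated against time-zero and untreated-control absorbances.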

Test [4] concerns HCT-15. Briefly: Growth inhibition of human HCT15 cells at 10^-5 M after 48 hrs by Sulforhodamine B assay relative to control. The conditions noted are these: HCT-15, 48 h, read-out: GI. In short, it runs like this: as §1
Test [5] relates to CCRF-CEM. Briefly: Growth inhibition of human CCRF-CEM cells at 10^-5 M after 48 hrs by Sulforhodamine B assay relative to control. The conditions noted are these: read-out: GI. In short, it runs like this: as §1
The test system of test [6] is T47D. Nature of the test: Growth inhibition of human T47D cells at 10^-5 M after 48 hrs by Sulforhodamine B assay relative to control. The conditions noted are these: read-out: GI. In short, it runs like this:
as §2

The subject of test [7] is SNB-75. Briefly: Growth inhibition of human SNB75 cells at 10^-5 M after 48 hrs by Sulforhodamine B assay relative to control. The note with it: SNB-75, 48 h, read-out: GI. The method in brief: as §3
In test [8] the test system is SK-MEL-28. Nature of the test: Growth inhibition of human SK-MEL-28 cells at 10^-5 M after 48 hrs by Sulforhodamine B assay relative to control. The note with it: SK-MEL-28, 48 h, read-out: GI. The method in brief:
as §3

Test [9] concerns MDA-MB-435. Briefly: Growth inhibition of human MDA-MB-435 cells at 10^-5 M after 48 hrs by Sulforhodamine B assay relative to control. The note with it: MDA-MB-435, 48 h, read-out: GI. The method in brief:
as §1

The subject of test [10] is K562. Briefly: Growth inhibition of human K562 cells at 10^-5 M after 48 hrs by Sulforhodamine B assay relative to control. The conditions noted are these: K562, 48 h, read-out: GI. The method in brief: as §1
Test [11] deals with UACC-62. Nature of the test: Growth inhibition of human UACC62 cells at 10^-5 M after 48 hrs by Sulforhodamine B assay relative to control. The conditions noted are these: UACC-62, 48 h, read-out: GI. The method in brief: as §2
Test [12] has as its system SN12C. Nature of the test: Growth inhibition of human SN12C cells at 10^-5 M after 48 hrs by Sulforhodamine B assay relative to control. The note with it: read-out: GI. In short, it runs like this: as §3
Test [13] has as its system Hs-578T. Briefly: Growth inhibition of human Hs578T cells at 10^-5 M after 48 hrs by Sulforhodamine B assay relative to control. The note with it: read-out: GI. In short, it runs like this:
as §1

Test [14] has as its system LOX IMVI. Briefly: Growth inhibition of human LOXIMVI cells at 10^-5 M after 48 hrs by Sulforhodamine B assay relative to control. The conditions noted are these: read-out: GI. In short, it runs like this:
as §1

Test [15] concerns HT-29. Nature of the test: Growth inhibition of human HT-29 cells at 10^-5 M after 48 hrs by Sulforhodamine B assay relative to control. The note with it: HT-29, 48 h, read-out: GI. In short, it runs like this: as §1
The test system of test [16] is SK-OV-3. Nature of the test: Growth inhibition of human SKOV3 cells at 10^-5 M after 48 hrs by Sulforhodamine B assay relative to control. The note with it: SK-OV-3, 48 h, read-out: GI. The method in brief: as §3
In test [17] the test system is COLO 205. Nature of the test: Growth inhibition of human COLO205 cells at 10^-5 M after 48 hrs by Sulforhodamine B assay relative to control. The conditions noted are these: COLO 205, 48 h, read-out: GI. The method in brief:
as §1

For test [18], the system named is ACHN. Nature of the test: Growth inhibition of human ACHN cells after 48 hrs by Sulforhodamine B assay. The method in brief:
(§4)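 Five-concentration SRB assay using 10-fold or ½-log serial dilutions from a DMSO stock. Exposure is 48 h at 37 °C in 5% CO2 after 24 h preincubation. TCA fixation is followed by SRB staining and a reading at 515 nm. Percentage growth is computed from time-zero, control and treated absorbances. GI50 is the concentration where [(Ti−Tz)/(C−Tz)]×100 = 50, read from the plot against log concentration.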

Test [19] has as its system HCT-15. Nature of the test: Growth inhibition of human HCT15 cells after 48 hrs by Sulforhodamine B assay. The conditions noted are these: HCT-15, 48 h. The method in brief: as §4
In test [20] the test system is K562. Briefly: Growth inhibition of human K562 cells after 48 hrs by Sulforhodamine B assay. The note with it: K562, 48 h. The method in brief:
as §4

Test [21] deals with NCI-H23. Nature of the test: Growth inhibition of human NCI-H23 cells after 48 hrs by Sulforhodamine B assay. The conditions noted are these: NCI-H23, 48 h. In short, it runs like this:
(§5)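 Cells were preincubated 24 h at 37 °C, 5% CO2, and a time-zero plate was TCA-fixed. Five concentrations were made by serial dilution from a DMSO stock (400-fold the top concentration) and incubated 48 h. Adherent cells were fixed with 10% final TCA and suspension cells with 16%. Plates were stained with 0.4% SRB and read at 515 nm. GI50 is the concentration giving 50% reduction in net protein increase versus control.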

Test [22] has as its system HOP-92. Briefly: Growth inhibition of human HOP92 cells after 48 hrs by Sulforhodamine B assay. The note with it: HOP-92, 48 h. The method in brief: as §4
Test [23] concerns SF-268. Nature of the test: Growth inhibition of human SF268 cells after 48 hrs by Sulforhodamine B assay. The note with it: SF-268, 48 h. In short, it runs like this: as §5
Test [24] relates to NCI-H322M. Nature of the test: Growth inhibition of human NCI-H322M cells after 48 hrs by Sulforhodamine B assay. In short, it runs like this:
as §5

Test [25] can be described thus: Growth inhibition of human HCC2998 cells after 48 hrs by Sulforhodamine B assay. The note with it: HCC 2998, 48 h. In short, it runs like this:
as §4

Test [26] deals with RPMI-8226. Briefly: Growth inhibition of human RPMI8226 cells after 48 hrs by Sulforhodamine B assay. The conditions noted are these: RPMI-8226, 48 h. The method in brief:
as §5

Test [27] has as its system TK-10. Nature of the test: Growth inhibition of human TK10 cells after 48 hrs by Sulforhodamine B assay. The conditions noted are these: TK-10, 48 h. The method in brief:
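Five-concentration stage in the […]-cell-line panel, using 10-fold or ½-log serial dilutions made from a DMSO stock (400-fold). Cells were preincubated 24 h at 37 °C, then drug-exposed 48 h. A time-zero plate was fixed with TCA at dosing, adherent cells were fixed with cold TCA (10% final), and protein was stained with SRB, absorbance 515 nm. GI50 was where [(Ti−Tz)/(C−Tz)]×100 = 50, from the percent growth vs log concentration plot, expressed as log10 GI50.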

Take `NNc1nc(-c2ccncc2)nc2sc3c(c12)CCCCCC3`: the inhibition of growth at 10 µM in [1] came out at 18.6%; in test [2], 6.15%; in test [3], 7.74%; in test [4], 7.32%; in test [5], 25.9%; in test [6] it was 0.16%. The inhibition of growth at 10 µM was 18.8% in test [7]; 4.94% in test [8]; 1.01% in [9]; 24.7% in test [10]; 10.8% in [11]; 4.3% in test [12]. The inhibition of growth at 10 µM in test [13] was -13.7%; in test [14] it was 5.88%; in [15], 13.2%; in [16] it was 9.44%; in [17] it was 2.31%.
With `Clc1nc(-c2ccncc2)nc2sc3c(c12)CCCCCC3`, the inhibition of growth at 10 µM is 37.2% in test [1]; -0.32% in [2]; 3.14% in test [3]; 0.89% in [4]; 23.8% in test [5]; 6.79% in test [6]. Also, the inhibition of growth at 10 µM is 9.59% in [7]; -4.12% in test [8]; 3.14% in test [9]; 13.6% in [10]; 6.14% in [11]; 4.53% in test [12]. Also, the inhibition of growth at 10 µM was 6.64% in [13]; 5.4% in test [14]; -1.58% in [15]; -7.46% in test [16]; -16.6% in test [17].
In the case of `O=c1[nH]c(-c2ccncc2)nc2sc3c(c12)CCCCCC3`, the 50% growth inhibitory concentration (GI50) in test [18], in [19], in test [20], in test [21], in [22] and in [23] was > 100 µM throughout. Also, the GI50 in [24], in test [25], in test [26] and in [27] was > 100 µM each time.
As to `Clc1nc(-c2ccccn2)nc2sc3c(c12)CCCCCC3`, the inhibition of growth at 10 µM in test [1] is -18.4%; in test [2], 2.82%; in test [3], 17.6%; in [4] it was 15.8%; in [5], 27.6%; in test [6] it was 57.8%. Moreover, the inhibition of growth at 10 µM in test [7] turned out to be 15%; in test [8], 10.7%; in test [9], 8.64%; in [10] it was 20.2%; in test [11] it was 4.04%; in [12] it was 15.1%. Further, the inhibition of growth at 10 µM in test [13] is 8.7%; in [14], 32.2%; in test [15] it was 0.67%; in test [16], -5.16%; in [17], -14.6%.
